Rows were chosen to be rich in hits. Some 1.6% of all compounds tested hit in one or more screens of this group.
NCF1 inh: p47phox/p22phox peptide binding inhibitors, primary screen, biochemical, uHTS, NADPH oxidase regulatory subunit | Neutrophil cytosol factor 1 (Homo sapiens), P14598 | fluorescence polarization, 2 h | inhibition, % at 24.7 µM | hit rate 0.53% among 220,000;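 active = inhibition above about 30%, limit read from the data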;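 note: 0% = p47phox with labelled peptide and 100% = labelled peptide alone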
HSV replic up: enhancers of HSV replication in host cells, fold increase, host cell viability; HSV replication augmentation in cells; maximum fold increase; hit rate 0.005% among 220,000; AID 1956, 2009; in the data active = maximum fold increase above about 1.5; tested in PC3 cells
PHOSPHO1 inh: PubChem AID 1565; hit rate 1.1% among 290,000; inhibition, % at 13.3 µM; recombinant PHOSPHO1, absorbance phosphatase assay; in the data active = inhibition above about 60%
ABCG2 inh: ABCG2 efflux pump inhibitors, primary screen, multiplex with ABCB1, IgMXP3 cells, flow cytometry. JC-1 efflux. inhibition, % at 6.6 µM. hit rate 0.1% among 190,000. AID 1325, 2008;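 active = inhibition above 80%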;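 note: 0% = DMSO and 100% = nicardipine control wells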
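Incubation: cells with compound and JC-1, 10 min at 25 °C, rotating, no wash / Test system: IgMXP3 (ABCG2) plus far-red-tagged CCRF-Adr (ABCB1) cells / Compound dosing: one concentration, 6.6 µM final / Also added: JC-1 fluorescent substrate / Evaluation: efflux inhibition in percent versus controls / Detection: flow cytometry, 530 nm JC-1 signal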
ABCB1 inh: ABCB1 efflux pump inhibitors, primary screen, cell-based, multiplex, flow cytometry, ABCG2 counter-screen | CCRF-Adr cells, JC-1 efflux | hit rate 0.067% among 190,000 | inhibition, % at 6.6 µM | ATP-dependent translocase ABCB1 (Homo sapiens), P08183 | AID 1326, 2008; in the data active = inhibition above about 40%;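 note: 0% = vehicle and 100% = reference inhibitor; higher value means more JC-1 retained so stronger ABCB1 efflux block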
PKD1 inh: inhibitors of human PKD1 kinase, biochemical, fluorescence polarization | hit rate 0.056% among 200,000 | PKD1 kinase fluorescence polarization assay | inhibition, % (no concentration beside the values) | AID 797, 2007 | Serine/threonine-protein kinase D1 (Homo sapiens), Q15139; in the data active = inhibition above about 50%
Active calls of the source: *; i = inactive; u = inconclusive; x = not tested or not shown; + = active, no number.

SMILES	NCF1 inh	HSV replic up	PHOSPHO1 inh	ABCG2 inh	ABCB1 inh	PKD1 inh
Cc1cccc(-n2c(O)c(C=Nc3cccc(O)c3)c3ccccc3c2=O)n1	-13	i	0	x	x	x
COc1ccccc1CCNC(=O)c1cc(-c2ccncc2)nc2ccc(Br)cc12	39*	i	54	9	3	0
Cc1ccc(-n2c3c(cc(C(=O)NCc4ccco4)c2=O)C(=O)CC(C)(C)C3)cc1	-13	i	-16	1	1	-6
Cc1ccc(OCCCN(C)C)c(Br)c1	-14	i	42	3	0	0
COC(=O)c1ccc(CSc2nnc(SCc3ccc(C(=O)OC)o3)s2)o1	-2	i	54	2	0	-11
Nc1nc2n(n1)C(c1ccco1)CC(c1ccccc1)N2 (stereo not drawn)	46*	i	-29	1	0	-3
C/C(=N\NC(=O)c1ccc2c(c1)OCO2)c1ccc(O)cc1	0	i	2	x	x	x
Cc1ccc(-n2c(Cc3ccccc3)n[nH]c2=S)cc1	-18	i	101*	-1	0	4
Cc1cc(C)cc(NC(=S)N2CCC(NC(=O)c3ccco3)CC2)c1	x	x	22	x	x	x
COc1ccc(-c2[nH]nc3c2C(c2ccc(OC(=O)N4CCOCC4)cc2)C(C#N)=C(N)O3)cc1 (stereo not drawn)	8	x	-12	0	0	16
COc1cccc(-c2nc(-c3ccc(Br)o3)no2)c1	-6	i	33	x	x	x
CCOC(=O)CN(C(=O)CNC(=O)c1cccs1)C(C(=O)NC1CCCCC1)c1cccnc1 (stereo not drawn)	0	i	-9	5	2	-2
CCCN1C(=O)/C(=C\C=C2/Sc3ccccc3N2CC)SC1=S	77*	u	12	7	3	-5
COc1ccc(-c2ccc(CCC(=O)O)n2NC(=O)c2ccc(O)cc2)cc1	3	i	63*	11	2	2
Cc1cc(=O)oc2c3c4c(cc12)OCCN4CCC3	3	i	-19	1	0	7
COC(=O)c1cc2oc(C)cc2n1CC(=O)N(C)c1ccccc1	-9	i	-3	-3	-2	-4
N#Cc1c(N)[nH]c(=S)c(C#N)c1-c1ccccc1	-11	i	96*	-7	-1	-12
COc1ccc(C(=O)Nc2ccc(S(=O)(=O)Nc3ncccn3)cc2)cc1OC	2	i	60*	1	0	-2
COc1ccc(C(=O)NC2CCCc3c2cnn3-c2cccc(C)c2C)o1 (stereo not drawn)	x	x	64*	x	x	x
O=[N+]([O-])c1ccccc1Nc1c2ccccc2nc2ccccc12	-2	i	29	1	0	-3
NC(=S)n1[nH]c(-c2ccc([N+](=O)[O-])cc2)c(N=Nc2ccccc2[N+](=O)[O-])c1=O	30*	i	-5	-3	-1	-6
Cc1cc(C(=O)N/N=C/c2ccc([N+](=O)[O-])o2)c(C)o1	56*	i	6	x	x	x
COc1ccc(C2CC(=O)n3nc(C45CC6CC(CC(C6)C4)C5)nc3S2)cc1OC (stereo not drawn)	-10	i	4	-2	0	9
CCOC(=O)C1=C(CSc2nc(-c3ccncc3)ccc2C#N)OC(N)=C(C#N)C1c1ccc(OC)cc1 (stereo not drawn)	-94	i	14	1	0	-5
CCCCC(=O)Nc1nc(C)c(-c2csc(Nc3cc(OC)ccc3OC)n2)s1	-9	i	70*	-2	-1	8
SMILES	NCF1 inh	HSV replic up	PHOSPHO1 inh	ABCG2 inh	ABCB1 inh	PKD1 inh
COC(=O)c1[nH]c2ccc(C)cc2c1NC(=O)CN1CCN(c2ccccc2)CC1	-1	i	6	2	1	-6
COc1ccc(C(=O)NC(C)c2nnc(SCc3ccc(Cl)c(Cl)c3)n2C)cc1 (stereo not drawn)	-6	i	82*	51	20	-6
Cc1nn(CCc2n[nH]c(=S)n2C)c(C)c1Br	1	i	85*	1	0	-10
CCc1n[nH]c(=S)n1/N=C/c1cc(Br)c(OC)cc1OC	-9	i	60*	5	0	-12
Cc1cccc(C(=O)Nc2ccc(C(=O)Nc3ccc(O)cc3)cc2)c1	x	x	62*	x	x	x
COCCCNC(=S)NNC(=S)Nc1ccccc1	-6	i	-6	x	x	x
c1ccc(CSc2nnc(-c3c[nH]c4ccccc34)o2)cc1	-8	i	-29	4	0	11
COc1ccccc1NS(=O)(=O)c1cccc(C(=O)N/N=C/c2ccc3c(c2)OCCO3)c1	-1	i	9	-2	0	8
CCCCN(Cc1ccco1)S(=O)(=O)c1c[nH]c(C(=O)OC)c1	x	x	27	x	x	x
Cc1c(-c2ccccc2)sc(N)c1C(=O)N1CCOCC1	-13	i	74*	0	0	-9
CCn1c(=O)c2c3c(sc2n2c(=S)[nH]nc12)CCC3	4	i	102*	0	0	-4
CS/C(N)=N/N=C/c1c(O)ccc2ccccc12	-10	i	68*	x	x	x
C/C(N)=C(/C#N)C(=O)CSc1nnc(-c2ccc3c(c2)OCO3)o1	42*	i	-11	1	0	-8
O=C(COc1ccccc1[N+](=O)[O-])Nc1ccc(NC(=O)c2cc3ccccc3o2)cc1	32*	i	41	-3	-1	-2
Cc1ccccc1CSc1nnc(-c2cnccn2)n1C	4	i	24	x	x	x
S=c1[nH]nc(-c2ccncc2)n1/N=C/C=C/c1ccccc1	-13	i	93*	x	x	x
CCOC(=O)c1c(N)sc2c1CCC(C)C2 (stereo not drawn)	-6	i	43	5	1	3
Cc1ccc(-c2nc(NC(=O)CSc3cc(C)c4ccccc4n3)ns2)cc1	52*	i	60*	10	1	-7
Cc1nnc(SCC(=O)Nc2nc(-c3ccccc3)cs2)n1N	-75	i	69*	2	0	-10
CCc1nnc(NC(=O)CCC(=O)N2CCN(Cc3ccc(C)cc3C)CC2)s1	x	x	70*	x	x	x
Cc1cc(C)c(-c2cc(NC(=O)COC(=O)c3ccc(CO)cc3)n(-c3ccccc3)n2)cc1C	+	i	-20	10	1	1
CCN1/C(=C2\OC(=S)N(C)C2=O)C=Cc2ccccc21	-84	i	2	3	0	-6
CC(=O)c1ccc(NC(=O)CCCN2C(=O)COc3ccc(C)cc32)cc1	x	x	70*	x	x	x
COc1ccc(OC)c(CNC(=O)CCn2c(=O)c3cccn3c3ccc(F)cc32)c1	x	x	16	x	x	x
CN(C)/N=C/c1c(O)ccc2ccccc12	-32	i	12	2	1	-8

Screening data deposited in PubChem BioAssay by several laboratories.
